Scp1 inh: Scp-1 phosphatase inhibitors, primary screen, biochemical, colorimetric, uHTS. Recombinant Scp1, phosphopeptide, malachite green phosphate absorbance. inhibition, % at 20 µM. actives 0.88% (n = 340,000);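 active = inhibition above about 50% at 20 µM, limit read from the data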;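 note: plate controls were DMSO wells with enzyme for no effect and wells lacking enzyme for full effect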
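Times: enzyme reaction 45 min at room temperature, colour 5 min, stabilisation 30 min. Material: SCP-1 catalytic fragment, aa 76-261. Medium: Acidic Tris acetate buffer with magnesium and detergent. Signal: colorimetric free-phosphate detection, absorbance 630 nm. Read-out basis: % inhibition of SCP-1 phosphate liberation. Reagent: Phosphorylated 17-residue peptide substrate.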
SUMO1-SIM PPI: modulators of SUMO1 protein-protein interactions, primary screen, biochemical, uHTS | Small ubiquitin-related modifier 1 (Homo sapiens), P63165 | SUMO1 binding to a labelled peptide, TR-FRET, 1 h | inhibition, % at 20 µM | actives 0.33% (n = 360,000) | AID 602429, 2012; in the data active = inhibition above about 37%
Target sequence (P63165 whole entry, looked up): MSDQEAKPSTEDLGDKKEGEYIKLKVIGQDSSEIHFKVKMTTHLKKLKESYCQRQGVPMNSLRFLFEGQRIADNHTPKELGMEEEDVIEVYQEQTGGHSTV
LMPTP inh: LMPTP phosphatase inhibitors, primary screen, biochemical, fluorescence intensity, uHTS. recombinant LMPTP-A, OMFP fluorogenic substrate. inhibition, % at 20 µM. actives 0.22% (n = 360,000). AID 651560, 2012;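 active = compounds that cut the enzyme signal by at least half of the control window in the single-dose screen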;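 note: plate controls were DMSO wells with enzyme plus substrate for no effect and substrate without enzyme for full effect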
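Assay system: LMPTP-A, protein tyrosine phosphatase of low molecular weight / Medium: pH 6.0 Bis-Tris buffer with DTT and Triton X-100 / Schedule: 50 min enzyme reaction at room temperature, protected from light / Measured by: endpoint fluorescence intensity from OMFP dephosphorylation / Read-out basis: % inhibition relative to no-enzyme and uninhibited control wells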
DNMT1 inh: human DNMT1 methyltransferase inhibitors, primary screen, biochemical, molecular beacon, fluorescence, HinP1I cleavage, uHTS. DNA (cytosine-5)-methyltransferase 1 (Homo sapiens), P26358. inhibition (reported as % activation of signal), % at 10 µM. AID 588458, 2011. actives 0.83% (n = 360,000); in the data active = inhibition above about 50%
STEP block: STEP phosphatase inhibitors, primary screen, biochemical, fluorescence intensity, uHTS; recombinant STEP, OMFP fluorogenic substrate; inhibition, % at 20 µM; actives 0.25% (n = 360,000); AID 588621, 2011;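 active = inhibition at 20 µM, scaled per plate between control wells, above about 37%, limit read from the data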;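 note: 0% = DMSO with enzyme and substrate and 100% = substrate only without enzyme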
Target sequence (P54829 whole entry, looked up): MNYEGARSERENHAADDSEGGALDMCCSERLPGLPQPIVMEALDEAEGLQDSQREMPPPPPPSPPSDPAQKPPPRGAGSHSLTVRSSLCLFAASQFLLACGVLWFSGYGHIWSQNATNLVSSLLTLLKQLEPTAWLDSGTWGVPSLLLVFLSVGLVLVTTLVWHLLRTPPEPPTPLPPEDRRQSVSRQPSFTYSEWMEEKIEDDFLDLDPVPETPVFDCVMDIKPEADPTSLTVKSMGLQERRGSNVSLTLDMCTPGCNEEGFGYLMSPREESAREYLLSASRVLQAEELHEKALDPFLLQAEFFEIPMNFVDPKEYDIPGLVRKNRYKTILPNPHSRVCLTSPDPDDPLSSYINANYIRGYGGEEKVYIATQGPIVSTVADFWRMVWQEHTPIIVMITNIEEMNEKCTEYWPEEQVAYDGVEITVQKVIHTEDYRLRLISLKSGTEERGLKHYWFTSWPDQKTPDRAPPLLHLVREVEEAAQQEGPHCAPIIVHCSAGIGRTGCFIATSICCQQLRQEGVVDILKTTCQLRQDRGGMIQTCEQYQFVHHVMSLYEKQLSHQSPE
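Test system: STEP tyrosine phosphatase / Reagent: OMFP at 25 µM / Doses: 20 µM, 1% DMSO / Read-out: percent inhibition scaled to no-enzyme and uninhibited-enzyme controls, plate-pattern corrected / Detection: FITC-channel fluorescence of OMFP product / Medium: Bis-Tris buffer pH 6.0, 2.5 mM DTT, 0.005% Tween 20 / Schedule: 20 min at room temperature, dark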
DNMT1 interf DR: spectral interference with molecular beacon fluorescence, dose response, artefact control for DNMT1 inhibitor project, biochemical, fluorescent molecular beacon. shares compounds with DNMT1 inh. spectral interference counter-screen. IC50, µM. 200 tested, under 10 active; call rule not given here
DNMT1 confirm: DNMT1 methyltransferase inhibitor retest, confirmation, biochemical, molecular beacon, fluorescence, single concentration | shares compounds with DNMT1 inh | DNMT1 molecular beacon HinP1I cleavage | inhibition, % at 10 µM | actives 8% (n = 2,300);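 active = average inhibition of at least 30% in the single-concentration confirmation test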
DNMT1 interf: shows spectral interference in the DNMT1 beacon assay. activation (fluorescence interference), % at 10 µM. actives 1% (n = 2,300). AID 602387. DNMT1 molecular beacon spectral interference counterscreen, fluorescence 485/520. shares compounds with DNMT1 inh;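 active = activation of at least 30% at 10 µM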;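 note: DNMT1 catalytic domain with a HinP1I cleavage step and a FAM/dabcyl DNA beacon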
* marks the source's active call; other numbers are inactive results; nt = not tested or not shown. Rows were chosen to be rich in hits. Some 1.7% of all compounds tested hit in one or more screens of this group.

SMILES | Scp1 inh | SUMO1-SIM PPI | LMPTP inh | DNMT1 inh | STEP block | DNMT1 confirm | DNMT1 interf | others
Cc1cc2cc(CNC(=S)NC3CCCCC3)ccc2n1C | 4 | -7 | 5 | 63* | 3 | 6 | 6
O=C(N/N=C/c1ccc(OC(=O)c2ccc(Br)cc2)cc1)c1ccncc1 | 7 | -3 | 1 | 57* | 15 | 6 | 2
COC(=O)c1sccc1NC(=O)CSc1ccccc1NC(=O)CNC(C)C | -4 | -3 | 1 | -6 | -1 | nt | nt
O=C1CCC(C(=O)N2CCN(c3ccccc3)CC2)CN1CC1CCCCC1 (stereo unspecified) | -10 | 2 | 0 | 1 | 0 | nt | nt
O=c1cc(CN2CCN(c3ccc(F)cc3)CC2)c2cc3c(cc2o1)CCCC3 | 2 | -1 | 2 | 63* | 2 | 3 | 1
O=[N+]([O-])c1ccc(-c2cc(-c3ccc(Cl)cc3)n[nH]2)cc1 | -4 | 47* | 6 | 91* | 0 | 9 | -1
COc1cc(C(=O)N/N=C/c2ccc(OC(=O)c3ccccc3)c(OC)c2)ccc1O | 5 | -2 | 2 | -6 | 3 | nt | nt
CC1=C2CCCC[C@@]23C2C(=O)N(C)C(=O)[C@@H]2ON3OC1 (stereo partly specified) | nt | -5 | 0 | nt | nt | nt | nt
COn1c(=O)c(-c2ccc(Cl)cc2)[n+]([O-])c2ccccc21 | -16 | -31 | 0 | 68* | 1 | 0 | 1
COc1ccc(Cc2nc3ccc(C(=O)NCCSC)cc3o2)cc1 | -7 | 2 | 0 | 55* | 1 | 1 | 5
CCCOc1cc2c(C#N)c(N3CCCC3)nc(N)c2c(N)n1 | -1 | 51* | 24 | 97* | 19 | 3 | -2
CC(=O)Nc1ccc(S(=O)(=O)N(C)CC(=O)OC2CCCCC2=O)cc1 (stereo unspecified) | -9 | -6 | -6 | 3 | 2 | nt | nt
Cc1ccccc1OCc1nc2ccccc2c(=O)n1/N=C/c1cn[nH]c1-c1ccccc1 | -4 | 0 | 2 | -5 | -3 | nt | nt
COC(=O)[C@@]1(C)CC[C@]2(C)CC[C@@]3(C)C(=CC(=O)C4[C@@]5(C)CC[C@H](O)C(C)(C)[C@@H]5CC[C@]43C)[C@H]2C1 (stereo partly specified) | 0 | -5 | 1 | 53* | 0 | -1 | 2
Cc1cc(C)n2nc(C(=O)N/N=C/c3c4ccccc4cc4ccccc34)nc2n1 | -13 | 15 | 9 | 92* | 4 | -1 | 1
CC1=NN(c2ccc(C(=O)O)c(N)c2)C(=O)C1 | 42 | 5 | 4 | 44 | 8 | nt | nt
Nc1cc(S(=O)(=O)O)cc([N+](=O)[O-])c1O | 34 | -3 | 1 | 66* | 18 | 72* | -5 | DNMT1 interf DR=>99
CC1(C)C(=O)Nc2ccccc2N1C(=O)COc1cccnc1[N+](=O)[O-] | 16 | -9 | -1 | 58* | 2 | 5 | 2
COc1ccc(N2CCN(C(=O)CCc3ccc(S(=O)(=O)NC(C)(C)C)cc3)CC2)cc1 | -2 | 0 | -1 | 0 | -1 | nt | nt
O=C(CSCc1ccccc1Br)NC1CC1 | -5 | 1 | -1 | 81* | 2 | 0 | 1
O=C(O)Cn1ncc2c1-c1ccoc1CC2 | 5 | 9 | -1 | 89* | -2 | 5 | 1
CC(=O)Nc1ccc(C(=O)N/N=C/c2cc(Br)cc(Br)c2O)cc1 | -10 | 2 | 0 | -1 | -1 | nt | nt
Cc1ccc(NC(=O)CSc2ncccc2C(=O)Oc2cccc([N+](=O)[O-])c2)cc1Cl | 41 | 6 | 44 | 53* | 24 | 4 | -1
CN1C[C@@H]2[C@@H]3C(=O)N(Cc4ccccc4)C(=O)[C@@H]3[C@](Cc3ccccc3)(C1=O)N2C(=O)c1ccc(C(F)(F)F)cc1 | -7 | 2 | 0 | -3 | 1 | nt | nt
COC(=O)c1cc(S(=O)(=O)N2CCN(Cc3ccccc3)CC2)c[nH]1 | 1 | -3 | 0 | 1 | -1 | nt | nt
SMILES | Scp1 inh | SUMO1-SIM PPI | LMPTP inh | DNMT1 inh | STEP block | DNMT1 confirm | DNMT1 interf | others
O=C(c1ccc(=O)oc1)N1CCOCC1 | 77* | 10 | -1 | 103* | 15 | 64* | -3 | DNMT1 interf DR=>99
Cc1nc2sccn2c(=O)c1CCN1CCC(=C(c2ccc(F)cc2)c2ccc(F)cc2)CC1 | -4 | 2 | 6 | 59* | -1 | -1 | 1
O=C(Nc1sc2c(c1C(=O)O)CCC2)C(=O)N1CCOCC1 | 43 | 5 | 5 | 61* | 11 | 6 | 2
CCCNC(=O)C1(C)CCCN(Cc2c(F)cccc2F)C1 (stereo unspecified) | nt | 1 | -1 | 0 | -1 | nt | nt
O=C1c2cccnc2-c2ncccc21 | 7 | -33 | -1 | 1 | 4 | nt | nt
COc1ccc(C(CC(=O)N2CCOCC2)c2c(OC)cc(OC)c3c(-c4ccccc4)cc(=O)oc23)cc1 (stereo unspecified) | 35 | -4 | 5 | 74* | 0 | 3 | -2
c1cc(N2CCCCC2)nc(N2CCCCC2)n1 | -12 | 3 | -1 | 0 | -4 | nt | nt
Cc1ccc(-c2nnc(-c3ccc(NC(=O)Cc4cccs4)cc3)o2)cc1 | 37 | -1 | 4 | 49 | 4 | 7 | -1
COc1ccc(-c2c(C(C)=O)c(C)nc3sc4c(=O)[nH]nnc4c23)cc1 | 6 | 3 | -3 | 5 | -1 | nt | nt
O=C(CCN1C(=O)c2cccc3cccc(c23)C1=O)NCc1cccnc1 | -5 | -18 | -1 | 2 | -1 | nt | nt
CSc1nc(C)cc(OCCNS(=O)(=O)c2cc(C)ccc2C)n1 | -2 | 1 | 0 | 67* | -14 | 0 | 6
CC(C)(C)c1ccc(-c2csc(NC(=O)CN3C(=O)NC4(CCCCC4)C3=O)n2)cc1 | -17 | -1 | 1 | 54* | 6 | -1 | -2

High-throughput results (PubChem BioAssay)
